The nature of series [1]: UV-vis absorption / aqueous solubility of Ce6. Type of series: physicochemical. Particulars: Ce6 diluted in PBS; ~660 nm absorption peak absent.
The test system of series [2] is Mouse bone marrow-derived dendritic cells (BMDCs). Briefly: BMDC activation. Type of series: cell-based. The conditions noted are these: 6 h incubation + 18 h fresh medium, flow cytometry. The method, boiled down:
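Immature mouse bone marrow-derived DCs plated at 2 × 10^6 cells per well and held overnight. Cells exposed for 6 h to free adjuvant, free photosensitizer or adjuvant/photosensitizer-loaded mesoporous silica nanoparticles. Medium then replaced and incubation continued for 18 h. Cells harvested, stained with fluorophore-labelled anti-CD40, anti-CD80 and anti-CD86, and analysed by flow cytometry, gating live intact cells only.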
A general note: A flow cytometer gives signals particle by particle.

For series [3] the test system is unchanged. Briefly: BMDC cytokine secretion. The series is classed as cell-based. Particulars: 6 h incubation + 18 h fresh medium, ELISA. In short, it runs like this: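 Immature mouse bone marrow-derived DCs plated at 2 × 10^6 cells per well and held overnight. Cells exposed for 6 h to free adjuvant, free photosensitizer or loaded mesoporous silica nanoparticles. Medium exchanged for fresh medium and incubation continued for 18 h. Culture medium then collected and IL-12p70 and TNF-α measured with ELISA kits.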
For orientation: An ELISA detects its analyte on a solid surface through an enzyme-linked reagent.

As to `C=Cc1c(C)c2cc3nc(c(CC(=O)O)c4[nH]c(cc5nc(cc1[nH]2)C(C)=C5CC)c(C)c4C(=O)O)[C@@H](CCC(=O)O)[C@@H]3C` [Ce6, chlorin e6], the aqueous solubility result in series [1] is recorded as “poor aqueous solubility”. For the same compound, the “DC maturation (expression levels of CD40, CD80, CD86)” value in series [2] is “no obvious signs of DC maturation”. Besides, in series [3], the “secretion of IL-12p70 and TNF-α” value is on record as “did not secrete any detectable levels”.
Consider CSSASMTNMELM [Adpgk], for which the “DC maturation (expression levels of CD40, CD80, CD86)” value in series [2] is given as “no obvious signs of DC maturation”. In series [3], the “secretion of IL-12p70 and TNF-α” value was “did not secrete any detectable levels”.

The record behind these values is article PMC6832743 (ACS nano, 2019).
